Experimental data published in ChEMBL document CHEMBL1134348, “Novel glucocorticoid antedrugs possessing a 17beta-(gamma-lactone) ring” (J Med Chem, 2001).

What was measured:
[1] = % stability in human plasma after 10 minutes.; type: ADME, organism-based; conditions: plasma, read-out: Stability
How it was run: (§1)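 Pooled heparinized plasma from 4 volunteers was incubated at 37 °C with test compound at a final concentration of 30 ug/mL, with DMSO-only controls. The reaction was stopped with 2 M citric acid at 10 and 60 min, with a zero-time sample. Supernatants were analysed by reversed-phase HPLC at 240 nm against an internal standard, in duplicate, and reported as % compound remaining.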

[2] = % stability in human plasma after 60 minutes.; type: ADME, organism-based; conditions: plasma, read-out: Stability; how it was run: as §1
[3] = % stability in krebs buffer after 60 minutes.; type: physicochemical; conditions: Krebs buffer; read-out: Stability
How it was run: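 Test compound, at a final concentration of 30 ug/mL, was spiked into Krebs buffer at 37 °C for 60 min, then quenched with 2 M citric acid. Supernatant was analysed by reversed-phase HPLC with UV detection at 240 nm and an internal standard, in duplicate. The read-out was % compound remaining.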

[4] = half life in human plasma.; type: ADME, organism-based
How it was run: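 Pooled heparinised plasma from 4 volunteers, stored at −20 °C; compound spiked to final 30 ug/mL at 37 °C. Half-life taken from additional time points in this incubation; reaction stopped with 2 M citric acid, samples frozen overnight and centrifuged. Supernatant analysed by reverse-phase HPLC with UV at 240 nm, internal standard dexamethasone or hydrocortisone; duplicates.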

Rattus norvegicus [5] = test: Inhibition of rat ear edema as percentage change in mean weight (44.05+/-1.18 mg) from control group of 55.67+/-1.22 mg at 100 ug dose; type: functional
Rattus norvegicus [6] = test: Inhibition of rat ear edema as percentage change in mean weight (50.65 +/- 1.18 mg) from control group of 55.67+/-1.22 mg at 25 ug dose; type: functional
Rattus norvegicus [7] = test: Inhibition of rat ear edema as percentage change in mean weight (54.86 +/- 1.35 mg) from control group of 55.67+/-1.22 mg at 6.25 ug dose; type: functional
Rattus norvegicus [8] = test: Inhibition of rat ear edema as percentage change in mean weight (56.03 +/- 1.41 mg) from control group of 55.67+/-1.22 mg at 1.56 ug dose; type: functional

SMILES: CC1(C)O[C@@H]2CC3C4C[C@H](F)C5=CC(=O)C=C[C@]5(C)[C@@]4(F)[C@@H](O)C[C@]3(C)[C@]2(SC2CCOC2=O)O1 (stereo partly drawn)
- remaining at 10 min [1]: 24%
- remaining at 1 h [2]: 0%
- remaining at 1 h [3]: 74%
- half-life [4]: 4 min
- Decrease (Rattus norvegicus [5]): 20.9%
- Decrease (Rattus norvegicus [6]): 9.01%
- Decrease (Rattus norvegicus [7]): 1.46%
- Decrease (Rattus norvegicus [8]): 0%
